Active and inactive are the calls of the source. No cut-off for these calls is given here.
Legend:
Escherichia coli [1] = assay: Growth inhibition of Escherichia coli BW25113 at 100 uM after 40 hrs in presence of glucose as sole carbon source; assay type: functional, organism-based
[2] = Non-competitive inhibition of Escherichia coli HinT using tryptamine 5'-adenosine phosphoramidate as substrate compound pre-incubated for 30 secs prior substrate addition measured for 2 mins by Dixon plot analysis
How it was run: (§1)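 Phosphoramidase assay on fluorogenic tryptamine 5'-adenosine phosphoramidate (TpAd), ecHinT or hHint1 enzyme. Enzyme pre-incubated with inhibitor 30 s at 25 °C, then substrate added. Hydrolysis followed as fluorescence rise (excitation 280 nm, emission 360 nm) over 2 min. HEPES buffer pH 7.2, 25 °C; Ki derived from rates versus concentration.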

[3] = target: Adenosine 5'-monophosphoramidase HINT1 (Homo sapiens, UniProt P49773); assay: Non-competitive inhibition of human HinT1 using tryptamine 5'-adenosine phosphoramidate as substrate compound pre-incubated for 30 secs prior substrate addition measured for 2 mins by Dixon plot analysis; how it was run: as §1
Escherichia coli [4] = assay: Inhibition of HinT in Escherichia coli BW25113 assessed as impaired growth at 100 uM after 40 hrs in presence of D,L-alanine as sole carbon source

Structure (SMILES)	growth inhibition (GI) (Escherichia coli [1])	Ki [2] [µM]	Ki [3] [µM]	inhibition (Escherichia coli [4])
Cc1cn([C@H]2C[C@H](N)[C@@H](COC(=O)NCCc3c[nH]c4ccccc34)O2)c(=O)[nH]c1=O	inactive	122	139	Active
Cc1cn([C@H]2C[C@H](N=[N+]=[N-])[C@@H](COC(=O)NCCc3c[nH]c4ccccc34)O2)c(=O)[nH]c1=O		565	715	
Nc1nc2c(ncn2[C@@H]2O[C@H](COC(=O)NCCc3c[nH]c4ccccc34)[C@@H](O)[C@H]2O)c(=O)[nH]1	inactive	42	34	Active
Nc1ncnc2c1ncn2[C@@H]1O[C@H](COC(=O)NCCc2c[nH]c3ccccc23)[C@@H](O)[C@H]1O	inactive	73	103	Active
Nc1ncnc2c1ncn2[C@@H]1O[C@H](COC(=O)CCCc2c[nH]c3ccccc23)[C@@H](O)[C@H]1O		393	457	
Nc1ncnc2c1ncn2[C@@H]1O[C@H](COC(=O)CCc2c[nH]c3ccccc23)[C@@H](O)[C@H]1O		375	400	

Source: ChEMBL document CHEMBL1933064, “Synthesis and evaluation of potential inhibitors of human and Escherichia coli histidine triad nucleotide binding proteins” (Bioorg Med Chem Lett, 2012)
